Experimental data of several laboratories.
Lines come from different studies, so protocols differ.
LCK: Tyrosine-protein kinase Lck (LCK, Homo sapiens, UniProt P06239)
LCK phosphorylated: Tyrosine-protein kinase Lck, phosphorylated (LCK, Homo sapiens, UniProt P06239)

SMILES	target	assay	conditions	endpoint	result
CC(=O)C1=C(C)N(c2cccc(C(F)(F)F)c2)C(=O)N[C@@H]1c1ccc(C#N)nc1	LCK	cell-free assay, competition with immobilised ligand	1 µM	remaining binding	100%
FC(F)(F)Oc1cccc(-c2cnc3ccc(-c4ccncc4)nn23)c1	LCK	enzyme activity, inhibitor, radiometric	1 µM	activity vs control	35%
C=CC(=O)Nc1cc(Nc2nccc(Nc3cc(Cl)c(F)cc3C(C)(C)O)n2)c(OC)cc1N1CC[C@@H](N(C)C)C1	LCK	enzyme activity, inhibitor	1 µM	inhibition	37%
C[C@@H](c1cccc(C#N)c1)n1cc(Cl)cc(C(N)=O)c1=N	LCK	binding, competition with immobilised ligand	1 µM	remaining binding	90%
CN(C)C1CCN(CC#Cc2nn(C3CCCC3)c3nc(NCc4ccccc4)ncc23)C1 (stereo not shown)	LCK	enzyme activity, inhibitor, FRET	1 µM	inhibition	31%
N[C@H]1CCN(c2nccc(-c3cnn4ncccc34)n2)C1	LCK	cell-free assay	1 µM	remaining signal	90%
CCS(=O)(=O)c1cc2cc(C[C@](O)(CC(C)(C)c3ccc(F)cc3C(N)=O)C(F)(F)F)[nH]c2cn1	LCK	cell-free assay, competition with immobilised ligand	1 µM	remaining binding	100%
CC/C(=N\NC(=O)NCc1cccc(O)c1)c1ccc(O)c(C)c1O	LCK	enzyme activity, inhibitor	0.1 µM	inhibition	2%
CNC(=O)Nc1ccc2c(c1)[C@@]1(CC2)OC(=O)N(CC(=O)N(Cc2ccc(F)cc2)[C@@H](C)C(F)(F)F)C1=O	LCK	cell-free assay, competition with immobilised ligand	1 µM	remaining binding	86%
CNCc1ccc(-c2cc(-c3nc(-c4ccc(S(=O)(=O)C(C)C)cc4)cnc3N)on2)cc1	LCK	enzyme activity, inhibitor	0.4 µM	inhibition	42%
Cc1cc(NC(=O)c2cccc3cc(-c4cccc5[nH]nc(N)c45)ccc23)ccc1F	LCK phosphorylated	enzyme activity, inhibitor	0.1 µM	activity vs control	88%
CSc1cccnc1N1CCN(Cc2nc3ccccc3[nH]2)CC1	LCK	binding, competition with immobilised ligand	1 µM	remaining binding	100%
COc1cc(/C=C/C(=O)CC(=O)/C=C/c2ccc(O)c(OC)c2)ccc1O	LCK	enzyme activity, inhibitor	1 µM	activity vs control	80%
CC(C)(C)n1nc(Cc2cccc3ccccc23)c2c(N)ncnc21	LCK	enzyme activity, inhibitor	0.5 µM	activity vs control	80.4%
NS(=O)(=O)c1cc(NC(=O)Cc2ccccc2)ccc1Oc1cccc(Cl)c1	LCK	cell-free assay, competition with immobilised ligand	1 µM	remaining binding	70%
CNC(=O)c1cc2c(Oc3ccc(NC(=O)C4(C(=O)Nc5ccc(F)cc5)CC4)cc3)ccnc2cc1OC	LCK phosphorylated	enzyme activity, inhibitor, radiometric	1 µM	inhibition	97%
CS(=O)(=O)N1CCCC(NC(=O)[C@H](CCC2CCCCC2)NC(=O)c2ccc(CNc3ncnc4c3nnn4-c3ccccc3)cc2)C1 (stereo partly shown)	LCK	cell-free assay, competition with immobilised ligand	0.1 µM	remaining binding	100%
O=C1c2ccccc2-c2n[nH]c3cccc1c23	LCK	enzyme activity, inhibitor	0.5 µM	activity vs control	97.1%
Cc1cnn2ncc(-c3ccnc(N(C)C)n3)c2c1	LCK	cell-free assay	1 µM	remaining signal	100%
c1nc2c(Nc3ccc4c(c3)OCCO4)nc(Nc3ccc4c(c3)OCCO4)nc2[nH]1	LCK	enzyme activity, inhibitor	10 µM	activity vs control	2.1%
Cc1ccc(Nc2nccc(N(C)c3ccc4c(C)n(C)nc4c3)n2)cc1S(N)(=O)=O	LCK	enzyme activity, inhibitor	0.3 µM	inhibition	59%
CC1CCCN1c1nccc(-c2cnn3ncccc23)n1 (stereo not shown)	LCK	cell-free assay	1 µM	remaining signal	100%
Cc1ccc(C(=O)NCc2ccsc2)cc1C#Cc1cn(C(C)C)c2ncnc(N)c12	LCK phosphorylated	enzyme activity, inhibitor	1 µM	activity vs control	2%
COc1cc2ncnc(Nc3ccc(Oc4ccccc4)c(C)c3C)c2cc1OC	LCK	enzyme activity, inhibitor	1 µM	inhibition	83%
CCCS(=O)(=O)Nc1ccc(F)c(C(=O)c2c[nH]c3ncc(-c4ccc(Cl)cc4)cc23)c1F	LCK	enzyme activity, inhibitor	1 µM	inhibition	< 10%
